ChEMBL document CHEMBL3351665, “Synthesis and evaluation of benzimidazole carbamates bearing indole moieties for antiproliferative and antitubulin activities” (Eur J Med Chem, 2014)
Calls of active or inactive are those of the source. The rule behind the calls is not given here.

Key:
[1] = Growth inhibition of human SGC7901 cells after 72 hrs by MTT assay; assay type: functional, cell-based; conditions: SGC-7901, 72 h
In short: (§1)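 Cells grown in RPMI-1640 with 10% FBS, penicillin/streptomycin, 37 °C, 5% CO2; seeded 1-3 × 10^4/well, treated 24 h later in triplicate wells for 72 h. MTT (5 mg/mL) added in fresh medium for 4 h, formazan dissolved in DMSO, OD490 read; IC50 = concentration reducing absorbance by 50% versus vehicle-treated wells; triplicate experiments.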

A549 = assay: Growth inhibition of human A549 cells after 72 hrs by MTT assay; assay type: functional, cell-based; conditions: A549, 72 h; in short: as §1
[2] = Growth inhibition of human HT1080 cells after 72 hrs by MTT assay; assay type: functional, cell-based; conditions: HT-1080, 72 h; in short: as §1
Tubulin (Homo sapiens) [3] = molecular target: T1, Tubulin (Homo sapiens) (UniProt P68371+Q9H4B7+P0DPH7+P68366+Q13509+Q71U36+P04350+Q3ZCM7+P07437+P68363+Q9BQE3+Q6PEY2+Q13885+Q9BVA1+Q9BUF5); assay: Induction of distortions in tubulin assembly in human SGC7901 cells assessed as abnormal mitotic spindle formation at 2 fold IC50 level incubated for 48 hrs by immunofluorescence staining based fluorescence microscopy; assay type: cell-based; conditions: SGC-7901
In short: (§2)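 Fixed in 4% formaldehyde/PBS 30 min at -20 °C, permeabilised with 0.1% Triton X-100, blocked in 5% BSA. Stained with α-tubulin primary (1:100, overnight 4 °C) and FITC anti-mouse secondary (1:1000, 3 h 37 °C), DAPI nuclei; fluorescence microscopy.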

Tubulin (Homo sapiens) [4] = molecular target: T1, Tubulin (Homo sapiens); assay: Induction of distortions in tubulin assembly in human HT1080 cells assessed as abnormal mitotic spindle formation at 2 fold IC50 level incubated for 48 hrs by immunofluorescence staining based fluorescence microscopy; assay type: cell-based; conditions: HT-1080; in short: as §2
Tubulin (Bos taurus) = Tubulin (Bos taurus) (UniProt Q6B856+Q862L2+Q862F3); assay: (§3) Inhibition of bovine brain tubulin polymerization incubated for 90 mins by fluorescence-based assay
In short: (§4)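 Fluorescence kit assay with purified bovine tubulin resuspended in ice-cold G-PEM (80 mM PIPES, 2 mM MgCl2, 0.5 mM EGTA, 1 mM GTP, 20% glycerol) and added to drug or DMSO vehicle. Reaction started by warming from 4 °C to 37 °C.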

Tubulin = Tubulin (Bos taurus, UniProt Q6B856+Q862L2+Q862F3); assay: as §3; in short: as §4

SMILES	IC50 [1] [µM]	IC50 (A549) [µM]	IC50 [2] [µM]	Activity (Tubulin (Homo sapiens) [3])	Activity (Tubulin (Homo sapiens) [4])	inhibition (Tubulin (Bos taurus))	IC50 (Tubulin) [µM]
COC(=O)Nc1nc2cc(C(=O)c3cccs3)ccc2[nH]1 [NOCODAZOLE]	0.08	0.12	0.14	Active	Active	–	–
COC(=O)Nc1nc2cc(S(=O)(=O)c3c[nH]c4ccc(Br)cc34)ccc2[nH]1	7.44	7.42	3.18	–	–	–	–
COC(=O)Nc1nc2cc([S+]([O-])c3c(C)[nH]c4ccccc34)ccc2[nH]1 (stereo not drawn)	9.93	7.98	9.85	–	–	–	–
COC(=O)Nc1nc2cc(Sc3c(C)[nH]c4ccccc34)ccc2[nH]1	0.51	0.83	0.97	–	–	–	–
COC(=O)Nc1nc2cc(S(=O)(=O)c3c[nH]c4ccc(C#N)cc34)ccc2[nH]1	> 10	> 10	> 10	–	–	–	–
COC(=O)Nc1nc2cc(Sc3c(C)[nH]c4ccc(F)cc34)ccc2[nH]1	1.2	2.52	3.27	–	–	–	–
COC(=O)Nc1nc2cc([Se]c3c[nH]c4ccc(C#N)cc34)ccc2[nH]1	1.11	5.07	0.95	–	–	–	–
COC(=O)Nc1nc2cc([Se]c3c[nH]c4ccccc34)ccc2[nH]1	0.098	0.15	0.13	Active	Active	Dose-dependent effect	3.6
COC(=O)Nc1nc2cc(Sc3c(C)[nH]c4ccc(Cl)cc34)ccc2[nH]1	3.38	7.33	4.13	–	–	–	–
COC(=O)Nc1nc2cc([Se]c3c(C)[nH]c4ccc(F)cc34)ccc2[nH]1	1.12	1.15	1.69	–	–	–	–
COC(=O)Nc1nc2cc(S(=O)(=O)c3c[nH]c4ccccc34)ccc2[nH]1	1.26	4.21	2.01	–	–	–	–
COC(=O)Nc1nc2cc([Se]c3c(C)[nH]c4ccc(Cl)cc34)ccc2[nH]1	> 10	2.98	> 10	–	–	–	–
COC(=O)Nc1nc2cc(Sc3c[nH]c4ccccc34)ccc2[nH]1	2.62	0.39	0.88	–	–	–	–
COC(=O)Nc1nc2cc(S(=O)(=O)c3c(C)[nH]c4ccccc34)ccc2[nH]1	> 10	> 10	> 10	–	–	–	–
COC(=O)Nc1nc2cc([S+]([O-])c3c(C)[nH]c4ccc(F)cc34)ccc2[nH]1 (stereo not drawn)	3.51	3.27	> 10	–	–	–	–
COC(=O)Nc1nc2cc(Sc3c[nH]c4ccc(C#N)cc34)ccc2[nH]1	0.12	5.14	0.62	–	–	–	–
COC(=O)Nc1nc2cc([S+]([O-])c3c[nH]c4ccccc34)ccc2[nH]1 (stereo not drawn)	3.96	6.23	5.24	–	–	–	–
COC(=O)Nc1nc2cc([S+]([O-])c3c[nH]c4ccc(Br)cc34)ccc2[nH]1 (stereo not drawn)	5.19	> 10	> 10	–	–	–	–
COC(=O)Nc1nc2cc([S+]([O-])c3c[nH]c4ccc(C#N)cc34)ccc2[nH]1 (stereo not drawn)	> 10	> 10	9.43	–	–	–	–
COC(=O)Nc1nc2cc([Se]c3c(C)[nH]c4ccccc34)ccc2[nH]1	0.23	3.83	0.27	–	–	–	–
COC(=O)Nc1nc2cc(S(=O)(=O)c3c(C)[nH]c4ccc(F)cc34)ccc2[nH]1	4.18	9.08	> 10	–	–	–	–
COC(=O)Nc1nc2cc([S+]([O-])c3c(C)[nH]c4ccc(Cl)cc34)ccc2[nH]1 (stereo not drawn)	> 10	> 10	> 10	–	–	–	–
COC(=O)Nc1nc2cc(Sc3c[nH]c4ccc(Br)cc34)ccc2[nH]1	2.12	1.19	1.33	–	–	Dose-dependent effect	8.2
COC(=O)Nc1nc2cc(S(=O)(=O)c3c(C)[nH]c4ccc(Cl)cc34)ccc2[nH]1	> 10	> 10	> 10	–	–	–	–
COC(=O)Nc1nc2cc([Se]c3c[nH]c4ccc(Br)cc34)ccc2[nH]1	2.15	2.21	2.75	–	–	–	–
